For experiment [1], the system named is MCF7. Put plainly: Antiproliferative activity against human MCF7 cells after 48 hrs by MTT assay. It counts as functional, cell-based. The note with it: MCF7, 48 h. An outline of the steps: (§1)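 Cells diluted to 2×10^4 cells mL⁻¹ in complete medium, plated and held 24 h at 37 °C, 5% CO₂ before dosing at pre-set concentrations. After 48 h exposure, MTT (2.5 mg mL⁻¹ in PBS) added for 4 h, then SDS–isobutyl alcohol–HCl extraction solution overnight at 37 °C. Absorbance read at 570 nm. Three replicate wells per concentration, each assay run at least three times.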
Background: Tetrazolium dyes change colour on reduction, which living cells bring about.

The test system of another experiment is A549. Put plainly: Antiproliferative activity against human A549 cells after 48 hrs by MTT assay. It counts as functional, cell-based. The settings on record: A549, 48 h. An outline of the steps:
as §1

Experiment [2] can be described thus: Inhibition of bovine brain tubulin polymerization preincubated for 10 mins measured after 20 mins. Set-up: species or system Bos taurus. An outline of the steps:
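Tubulin purified from bovine brain, used at 10 µM in glutamate buffer and preincubated with varying compound concentrations at 30 °C, then cooled to 0 °C. GTP added and mixtures warmed to 30 °C in a recording spectrophotometer, with assembly followed turbidimetrically.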

The test system of experiment [3] is MCF7. Briefly: Induction of cell cycle arrest in human MCF7 cells assessed as accumulation at G2/M phase at 5 ug/ml after 24 hrs by flow cytometric analysis (reference value: 18%). It counts as functional.
Experiment [4] relates to MCF7. Put plainly: Induction of cell cycle arrest in human MCF7 cells assessed as accumulation at S phase at 5 ug/ml after 24 hrs by flow cytometric analysis (reference value: 12%). It counts as functional. (In general: In flow cytometry, cells or beads pass a laser one at a time.)
The subject of experiment [5] is MCF7. Briefly: Induction of cell cycle arrest in human MCF7 cells assessed as accumulation at G0/G1 phase at 5 ug/ml after 24 hrs by flow cytometric analysis (reference value: 66%). It counts as functional.

The source of these data is ChEMBL document CHEMBL1932925, “Synthesis, biological evaluation, and molecular docking studies of cinnamic acyl 1,3,4-thiadiazole amide derivatives as novel antitubulin agents” (Bioorg Med Chem, 2012).

Values after ≈ are worked out from the molar mass of the structure shown.

The term IC50 denotes the concentration that gives 50% inhibition. A high value points to weaker potency. On to `O=C(/C=C/c1ccccc1)Nc1nnc(-c2ccccc2)s1`, for which the IC50 in the experiment with MCF7 [1] is 1.47 µg/mL (≈ 4.78 µM); in the experiment with A549 it was 1.75 µg/mL (≈ 5.69 µM); in experiment [2], 5.68 µg/mL (≈ 18.5 µM).

As to `O=C(/C=C/c1ccc(F)cc1)Nc1nnc(-c2ccccc2)s1`, the 50% inhibitory concentration (IC50) in the experiment on MCF7 [1] turned out to be 1.45 µg/mL (≈ 4.46 µM); in the experiment on A549, 1.82 µg/mL (≈ 5.59 µM); in experiment [2], 5.87 µg/mL (≈ 18 µM).

On to `O=C(/C=C/c1ccc(C(F)(F)F)cc1)Nc1nnc(-c2ccccc2)s1`, for which the 50% inhibitory concentration (IC50) in the experiment with MCF7 [1] is 1.52 µg/mL (≈ 4.05 µM); in the experiment on A549 it was 1.78 µg/mL (≈ 4.74 µM); in experiment [2], 5.52 µg/mL (≈ 14.7 µM).

On to `Cc1ccc(/C=C/C(=O)Nc2nnc(-c3ccccc3)s2)cc1`, for which the IC50 was 1.23 µg/mL (≈ 3.83 µM) with MCF7 [1], 1.58 µg/mL (≈ 4.92 µM) in the experiment with A549 and 4.49 µg/mL (≈ 14 µM) in experiment [2].

Consider `COc1ccc(/C=C/C(=O)Nc2nnc(-c3ccccc3)s2)cc1`, for which the IC50 in the experiment on MCF7 [1] amounted to 0.83 µg/mL (≈ 2.46 µM); in the experiment with A549, 0.76 µg/mL (≈ 2.25 µM); in experiment [2], 3.02 µg/mL (≈ 8.95 µM).

`O=C(/C=C/c1ccccc1)Nc1nnc(-c2ccc(Cl)cc2)s1`: the figures for the IC50 (in the experiment on MCF7 [1]; in the experiment with A549; in experiment [2]) were 1.42 µg/mL (≈ 4.15 µM), 2.02 µg/mL (≈ 5.91 µM) and 6.56 µg/mL (≈ 19.2 µM), respectively.

With `O=C(/C=C/c1ccc(F)cc1)Nc1nnc(-c2ccc(Cl)cc2)s1`, the IC50 with MCF7 [1] stood at 1.58 µg/mL (≈ 4.39 µM); with A549, 2.06 µg/mL (≈ 5.73 µM); in experiment [2] it was 7.08 µg/mL (≈ 19.7 µM).

Regarding `O=C(/C=C/c1ccc(C(F)(F)F)cc1)Nc1nnc(-c2ccc(Cl)cc2)s1`, the IC50 came to 1.65 µg/mL (≈ 4.03 µM) in the experiment with MCF7 [1], 3.09 µg/mL (≈ 7.54 µM) in the experiment on A549 and 7.83 µg/mL (≈ 19.1 µM) in experiment [2].

In the case of `Cc1ccc(/C=C/C(=O)Nc2nnc(-c3ccc(Cl)cc3)s2)cc1`, the IC50 in the experiment on MCF7 [1] is 1.44 µg/mL (≈ 4.05 µM); in the experiment on A549 it was 1.25 µg/mL (≈ 3.51 µM); in experiment [2] it was 4.79 µg/mL (≈ 13.5 µM).

In the case of `COc1ccc(/C=C/C(=O)Nc2nnc(-c3ccc(Cl)cc3)s2)cc1`, the IC50 in the experiment on MCF7 [1] was determined as 0.91 µg/mL (≈ 2.45 µM); in the experiment with A549 it was 1.38 µg/mL (≈ 3.71 µM); in experiment [2], 5.68 µg/mL (≈ 15.3 µM).

In the case of `O=C(/C=C/c1ccccc1)Nc1nnc(-c2ccc(Br)cc2)s1`, the figures for the IC50 (in the experiment on MCF7 [1]; in the experiment with A549; in experiment [2]) were 1.5 µg/mL (≈ 3.88 µM), 2.18 µg/mL (≈ 5.64 µM) and 7.05 µg/mL (≈ 18.3 µM), respectively.

Take `O=C(/C=C/c1ccc(F)cc1)Nc1nnc(-c2ccc(Br)cc2)s1`: the figures for the IC50 (in the experiment with MCF7 [1]; in the experiment with A549; in experiment [2]) were 1.49 µg/mL (≈ 3.69 µM), 2.83 µg/mL (≈ 7 µM) and 8.66 µg/mL (≈ 21.4 µM), respectively.

On to `O=C(/C=C/c1ccc(C(F)(F)F)cc1)Nc1nnc(-c2ccc(Br)cc2)s1`, for which the half-inhibitory concentration (IC50) was determined as 1.58 µg/mL (≈ 3.48 µM) with MCF7 [1], 4.68 µg/mL (≈ 10.3 µM) in the experiment with A549 and 10.6 µg/mL (≈ 23.3 µM) in experiment [2].

As for `Cc1ccc(/C=C/C(=O)Nc2nnc(-c3ccc(Br)cc3)s2)cc1`, the IC50 with MCF7 [1] came out at 1.32 µg/mL (≈ 3.3 µM); with A549, 1.51 µg/mL (≈ 3.77 µM); in experiment [2], 5.02 µg/mL (≈ 12.5 µM).

Turning to `COc1ccc(/C=C/C(=O)Nc2nnc(-c3ccc(Br)cc3)s2)cc1`, the IC50 in the experiment on MCF7 [1] came to 1.13 µg/mL (≈ 2.71 µM); with A549, 1.04 µg/mL (≈ 2.5 µM); in experiment [2], 4.11 µg/mL (≈ 9.87 µM).

For `Cc1ccc(-c2nnc(NC(=O)/C=C/c3ccccc3)s2)cc1`, the IC50 with MCF7 [1] worked out at 1.19 µg/mL (≈ 3.7 µM); in the experiment on A549, 1.38 µg/mL (≈ 4.29 µM); in experiment [2] it was 4.83 µg/mL (≈ 15 µM).

On to `Cc1ccc(-c2nnc(NC(=O)/C=C/c3ccc(F)cc3)s2)cc1`, for which the values for the IC50 (with MCF7 [1]; with A549; in experiment [2]) were 1.27 µg/mL (≈ 3.74 µM), 1.23 µg/mL (≈ 3.62 µM) and 5.08 µg/mL (≈ 15 µM), respectively.

Take `Cc1ccc(-c2nnc(NC(=O)/C=C/c3ccc(C(F)(F)F)cc3)s2)cc1`: the IC50 with MCF7 [1] was found to be 1.1 µg/mL (≈ 2.82 µM); with A549, 1.61 µg/mL (≈ 4.13 µM); in experiment [2], 5.16 µg/mL (≈ 13.3 µM).

As for `Cc1ccc(/C=C/C(=O)Nc2nnc(-c3ccc(C)cc3)s2)cc1`, the figures for the IC50 (with MCF7 [1]; in the experiment with A549; in experiment [2]) were 0.61 µg/mL (≈ 1.82 µM), 1.08 µg/mL (≈ 3.22 µM) and 4.15 µg/mL (≈ 12.4 µM), respectively.

In the case of `COc1ccc(/C=C/C(=O)Nc2nnc(-c3ccc(C)cc3)s2)cc1`, the IC50 in the experiment on MCF7 [1] was found to be 0.35 µg/mL (≈ 0.996 µM); in the experiment with A549 it was 0.66 µg/mL (≈ 1.88 µM); in experiment [2], 2.64 µg/mL (≈ 7.51 µM).

For `COc1ccc(-c2nnc(NC(=O)/C=C/c3ccccc3)s2)cc1`, the IC50 turned out to be 0.78 µg/mL (≈ 2.31 µM) in the experiment with MCF7 [1], 0.68 µg/mL (≈ 2.02 µM) with A549 and 3.08 µg/mL (≈ 9.13 µM) in experiment [2].

With `COc1ccc(-c2nnc(NC(=O)/C=C/c3ccc(F)cc3)s2)cc1`, the results for the IC50 (in the experiment with MCF7 [1]; in the experiment on A549; in experiment [2]) were 0.85 µg/mL (≈ 2.39 µM), 0.75 µg/mL (≈ 2.11 µM) and 3.05 µg/mL (≈ 8.58 µM), respectively.

Take `COc1ccc(-c2nnc(NC(=O)/C=C/c3ccc(C(F)(F)F)cc3)s2)cc1`: the results for the IC50 (in the experiment with MCF7 [1]; in the experiment with A549; in experiment [2]) were 0.79 µg/mL (≈ 1.95 µM), 0.69 µg/mL (≈ 1.7 µM) and 3.17 µg/mL (≈ 7.82 µM), respectively.

As to `COc1ccc(-c2nnc(NC(=O)/C=C/c3ccc(C)cc3)s2)cc1`, the results for the IC50 (in the experiment on MCF7 [1]; in the experiment with A549; in experiment [2]) were 0.31 µg/mL (≈ 0.882 µM), 0.58 µg/mL (≈ 1.65 µM) and 2.56 µg/mL (≈ 7.28 µM), respectively.

On to `COc1ccc(/C=C/C(=O)Nc2nnc(-c3ccc(OC)cc3)s2)cc1`, for which the half-inhibitory concentration (IC50) came out at 0.28 µg/mL (≈ 0.762 µM) with MCF7 [1], 0.52 µg/mL (≈ 1.42 µM) in the experiment with A549 and 1.16 µg/mL (≈ 3.16 µM) in experiment [2]. Further, the results for the Activity with MCF7 [3], in the experiment on MCF7 [4] and in the experiment with MCF7 [5] were 68%, 2% and 2%, respectively.

In the case of `COc1cc2c(c(OC)c1OC)-c1ccc(OC)c(=O)cc1[C@@H](NC(C)=O)CC2` [COLCHICINE], the figures for the IC50 in the experiment with MCF7 [1] and with A549 were 0.53 µg/mL (≈ 1.33 µM) and 0.75 µg/mL (≈ 1.88 µM), respectively. Also, the Activity in the experiment with MCF7 [3] was found to be 79%; in the experiment on MCF7 [4] it was 3%; in the experiment on MCF7 [5], 2%.

Take `COc1ccc(/C=C\c2cc(OC)c(OC)c(OC)c2)cc1O` [COMBRETASTATIN A4]: the IC50 with MCF7 [1] was 0.41 µg/mL (≈ 1.3 µM); in the experiment on A549 it was 0.55 µg/mL (≈ 1.74 µM); in experiment [2] it was 0.81 µg/mL (≈ 2.56 µM).
